Type in all cases: functional
The test system of one assay is Candida albicans. In words: Minimum inhibitory concentration of Candida albicans growth. An outline of the steps: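 Candida albicans ATCC 10231 in YM broth at 22 °C. Overnight culture added to sample in 4% DMSO in water, about 1 × 10^5 cells/well, 150 μL, duplicate. Growth scored visually at 48 h. MIC is reported as a concentration range: full inhibition at the upper value, viable cells at the lower. Amphotericin B was the positive control.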

Assay [1] relates to Escherichia coli. The assay can be described thus: (§1) Minimum inhibitory concentration of Escherichia coli growth.
Assay [2] relates to Escherichia coli. The description is as §1. The source holds these as a separate data set.
The test system of a further assay is Enterococcus faecalis. In words: Minimum inhibitory concentration of Enterococcus faecalis growth. An outline of the steps:
(§2)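 Broth-microdilution at 37 °C. Strains and media: E. faecalis ATCC 29212 in Todd-Hewitt, K. pneumoniae ATCC 13883 and P. vulgaris ATCC 8427 in nutrient broth, S. aureus ATCC 25923 in trypticase soy broth. About 1 × 10^7 cells/well, sample in 4% DMSO in water, duplicate. A595 read at 24 h versus a no-compound well. MIC is reported as a range. Ampicillin and tetracycline were controls.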

In another assay the test system is Klebsiella pneumoniae. In words: Minimum inhibitory concentration of Klebsiella pneumoniae growth. An outline of the steps: as §2
A further assay deals with Proteus vulgaris. In words: Minimum inhibitory concentration of Proteus vulgaris growth. An outline of the steps:
as §2

In the next assay the test system is Pseudomonas aeruginosa. In words: Minimum inhibitory concentration of Pseudomonas aeruginosa growth. The essentials:
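Pseudomonas aeruginosa ATCC 27853 in nutrient broth at 37 °C. About 1 × 10^7 cells/well, sample in 4% DMSO in water, 150 μL, duplicate. Growth relative to an untreated well was read at A595 after 24 h. MIC is given as a range, complete inhibition at the higher concentration. Ciprofloxacin was the positive control.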

The test system of assay [3] is Streptococcus pyogenes. In words: Minimum inhibitory concentration of Streptococcus pyogenes (wt) growth. An outline of the steps: (§3)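 Streptococcus pyogenes in Todd-Hewitt broth at 37 °C. The tier II strain is ATCC 49399. Overnight culture at about 1 × 10^7 cells/well, sample in 4% DMSO in water, duplicate. Percent growth versus a no-compound well by A595 at 24 h. MIC is a concentration range: full inhibition at the upper value, growth at the lower. Ampicillin and tetracycline were controls.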

Assay [4] relates to Streptococcus pyogenes. In words: Minimum inhibitory concentration of Streptococcus pyogenes growth. An outline of the steps: as §3
In the next assay the test system is Staphylococcus aureus. In words: Minimum inhibitory concentration of Staphylococcus aureus growth. The essentials: as §2
The mark [5] stands for this setting: Escherichia coli, read-out: MIC.
Where [6] appears, read: Streptococcus pyogenes, read-out: MIC.

These results are taken from ChEMBL document CHEMBL1131483, “Discovery of novel pyridinopolyamines with potent antimicrobial activity: deconvolution of mixtures synthesized by solution-phase combinatorial chemistry” (1998).

In brackets after ≈: the same amount, converted by molar mass.

On to `OCCCNCCN(Cc1ccccc1)Cc1cccc(CN(Cc2ccccc2)Cc2ccccc2)n1`, for which the minimum inhibitory concentration (MIC) – broadly, the lowest concentration found to suppress growth – stood at 50 µM (≈ 25.4 µg/mL) in the assay with Candida albicans (Candida albicans); 12 µM (≈ 6.1 µg/mL) in the assay with Escherichia coli [1]; 10 µM (≈ 5.09 µg/mL) in the assay on Escherichia coli [2] (setting [5]); 12 µM (≈ 6.1 µg/mL) in the assay on Enterococcus faecalis; 50 µM (≈ 25.4 µg/mL) against Klebsiella pneumoniae; 50 µM (≈ 25.4 µg/mL) with Proteus vulgaris. The MIC with Pseudomonas aeruginosa stood at 50 µM (≈ 25.4 µg/mL); against Streptococcus pyogenes [3], 6 µM (≈ 3.05 µg/mL); in the assay on Streptococcus pyogenes [4] (setting [6]), 5 µM (≈ 2.54 µg/mL); against Staphylococcus aureus, 25 µM (≈ 12.7 µg/mL).
Take `OCCCNCCN(Cc1cccc(F)c1)Cc1cccc(CN(Cc2cccc(F)c2)Cc2cccc(F)c2)n1`: the MIC with Candida albicans (Candida albicans) worked out at 50 µM (≈ 28.1 µg/mL); in the assay on Escherichia coli [1], 12 µM (≈ 6.75 µg/mL); with Escherichia coli [2] (setting [5]), 5 µM (≈ 2.81 µg/mL); against Enterococcus faecalis, 25 µM (≈ 14.1 µg/mL); against Streptococcus pyogenes [3], 6 µM (≈ 3.38 µg/mL); in the assay with Streptococcus pyogenes [4] (setting [6]) it was 5 µM (≈ 2.81 µg/mL). In addition, the MIC in the assay on Staphylococcus aureus is 12 µM (≈ 6.75 µg/mL).
Regarding `COC(=O)c1cccc(CN(CCNCCCO)Cc2cccc(CN(Cc3cccc(C(=O)OC)c3)Cc3cccc(C(=O)OC)c3)n2)c1`, the MIC against Candida albicans (Candida albicans) was 50 µM (≈ 34.1 µg/mL); against Escherichia coli [1], 25 µM (≈ 17.1 µg/mL); with Escherichia coli [2] (setting [5]), 20 µM (≈ 13.7 µg/mL); against Enterococcus faecalis, greater than 100 µM; in the assay with Streptococcus pyogenes [3], 12 µM (≈ 8.19 µg/mL); in the assay on Streptococcus pyogenes [4] (setting [6]) it was 10 µM (≈ 6.83 µg/mL). Also, the MIC in the assay with Staphylococcus aureus turned out to be 25 µM (≈ 17.1 µg/mL).
For `COC(=O)c1cccc(CN(Cc2cccc(C(F)(F)F)c2)Cc2cccc(CN(CCNCCCO)Cc3cccc(C(F)(F)F)c3)n2)c1`, the MIC against Candida albicans (Candida albicans) is greater than 100 µM; in the assay with Escherichia coli [1], greater than 100 µM; in the assay on Escherichia coli [2] (setting [5]), 6 µM (≈ 4.22 µg/mL); in the assay on Enterococcus faecalis it was 6 µM (≈ 4.22 µg/mL); in the assay on Klebsiella pneumoniae, greater than 100 µM; in the assay with Proteus vulgaris, greater than 100 µM. In addition, the MIC was greater than 100 µM in the assay with Pseudomonas aeruginosa, 6 µM (≈ 4.22 µg/mL) against Streptococcus pyogenes [3], 3 µM (≈ 2.11 µg/mL) in the assay on Streptococcus pyogenes [4] (setting [6]) and 12 µM (≈ 8.43 µg/mL) in the assay on Staphylococcus aureus.
Turning to `O=[N+]([O-])c1cccc(CN(Cc2cccc(C(F)(F)F)c2)Cc2cccc(CN(CCNCCCO)Cc3cccc(C(F)(F)F)c3)n2)c1`, the minimal inhibitory concentration (MIC) was greater than 100 µM against Candida albicans; greater than 100 µM against Candida albicans (Candida albicans); greater than 100 µM in the assay with Escherichia coli [1]; 5 µM (≈ 3.45 µg/mL) against Escherichia coli [2]; 6 µM (≈ 4.14 µg/mL) in the assay with Escherichia coli [2] (setting [5]); 6 µM (≈ 4.14 µg/mL) against Enterococcus faecalis. The MIC was greater than 100 µM against Klebsiella pneumoniae; greater than 100 µM against Proteus vulgaris; greater than 100 µM in the assay on Pseudomonas aeruginosa; 6 µM (≈ 4.14 µg/mL) against Streptococcus pyogenes [3]; 5 µM (≈ 3.45 µg/mL) in the assay on Streptococcus pyogenes [4]; 3 µM (≈ 2.07 µg/mL) in the assay with Streptococcus pyogenes [4] (setting [6]). The MIC against Staphylococcus aureus was 6 µM (≈ 4.14 µg/mL).
Regarding `OCCCN(CCN(Cc1ccccc1)Cc1cccc(CN(Cc2ccccc2)Cc2ccccc2)n1)Cc1ccccc1`, the MIC amounted to 5 µM (≈ 2.99 µg/mL) in the assay on Candida albicans (Candida albicans), 25 µM (≈ 15 µg/mL) in the assay with Escherichia coli [2] (setting [5]) and 25 µM (≈ 15 µg/mL) with Streptococcus pyogenes [4] (setting [6]).
Consider `Cc1cccc(CN(CCNCCCO)Cc2cccc(CN(Cc3cccc([N+](=O)[O-])c3)Cc3cccc(C(F)(F)F)c3)n2)c1`, for which the MIC in the assay on Candida albicans (Candida albicans) is 50 µM (≈ 31.8 µg/mL); in the assay with Escherichia coli [1], greater than 100 µM; in the assay with Escherichia coli [2] (setting [5]), 25 µM (≈ 15.9 µg/mL); with Enterococcus faecalis, 6 µM (≈ 3.81 µg/mL); with Klebsiella pneumoniae it was greater than 100 µM; against Proteus vulgaris it was greater than 100 µM. For the same molecule, the MIC in the assay with Pseudomonas aeruginosa is greater than 100 µM; against Streptococcus pyogenes [3] it was 6 µM (≈ 3.81 µg/mL); in the assay with Streptococcus pyogenes [4] (setting [6]), 5 µM (≈ 3.18 µg/mL); with Staphylococcus aureus, 6 µM (≈ 3.81 µg/mL).
For the molecule `Cc1cccc(CN(CCNCCCO)Cc2cccc(CN(Cc3cccc(F)c3)Cc3cccc(C(F)(F)F)c3)n2)c1`, the MIC in the assay on Candida albicans (Candida albicans) is less than 12.5 µM; against Escherichia coli [1] it was greater than 100 µM; in the assay with Escherichia coli [2] (setting [5]) it was 5 µM (≈ 3.04 µg/mL); in the assay with Enterococcus faecalis, 6 µM (≈ 3.65 µg/mL); against Klebsiella pneumoniae, 25 µM (≈ 15.2 µg/mL); against Proteus vulgaris, greater than 100 µM. For the same molecule, the MIC was greater than 100 µM with Pseudomonas aeruginosa, 6 µM (≈ 3.65 µg/mL) in the assay on Streptococcus pyogenes [3], 5 µM (≈ 3.04 µg/mL) in the assay on Streptococcus pyogenes [4] (setting [6]) and 6 µM (≈ 3.65 µg/mL) in the assay on Staphylococcus aureus.
As to `Cc1cccc(CN(CCNCCCO)Cc2cccc(CN(Cc3cccc(C)c3)Cc3cccc(C(F)(F)F)c3)n2)c1`, the MIC with Candida albicans (Candida albicans) is less than 12.5 µM; in the assay on Escherichia coli [1], greater than 100 µM; in the assay with Escherichia coli [2] (setting [5]), 25 µM (≈ 15.1 µg/mL); in the assay on Enterococcus faecalis, 6 µM (≈ 3.63 µg/mL); in the assay with Klebsiella pneumoniae it was 12 µM (≈ 7.26 µg/mL); in the assay on Proteus vulgaris it was greater than 100 µM. Moreover, the MIC in the assay on Pseudomonas aeruginosa is greater than 100 µM; against Streptococcus pyogenes [3], 6 µM (≈ 3.63 µg/mL); in the assay on Streptococcus pyogenes [4] (setting [6]), 5 µM (≈ 3.02 µg/mL); in the assay with Staphylococcus aureus it was 6 µM (≈ 3.63 µg/mL).
